Results taken from ChEMBL document CHEMBL1124851, “Synthesis of (R)-(-)- and (S)-(+)-4-fluorodeprenyl and (R)-(-)- and (S)-(+)-[N-11C-methyl]-4-fluorodeprenyl and positron emission tomography studies in baboon brain” (J Med Chem, 1990).

What was measured:
[1] = The absolute striatal uptake of the carbon-11 labeled compound at 60 min was determined in baboon; type: ADME; details: papio hamadryas, 1 h
How it was run: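 PET in one young adult female baboon (Papio anubis, 12.6 kg). Anaesthesia was ketamine (10 mg/kg), then isoflurane/nitrous oxide maintenance. The same animal was used for three experiments, at least two weeks apart.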

[2] = Peak plasma radioactivity for the carbon-11 labeled compound was determined at 0.5 min after injection in baboon; (Range = 0.08-0.11); type: ADME, cell-free; details: papio hamadryas
[3] = Peak plasma radioactivity for the carbon-11 labeled compound was determined at 1.5 min after injection in baboon; (Range = 0.08-0.11); type: ADME, cell-free; details: papio hamadryas, 0.025 h
[4] = The amount of unchanged tracer in baboon plasma was determined 1 min after injection of the carbon-11 labeled compound; type: ADME, cell-free; details: papio hamadryas, read-out: Unchanged tracer
How it was run: (§1)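 Arterial plasma was sampled at 1, 10, 30 and 60 min after tracer injection in the baboon. Unchanged [N-11C-methyl]-4-fluorodeprenyl was measured by HPLC on a C18 Spherisorb 5 ODS column (250 × 4.6 mm). Mobile phase was methanol–0.05 N ammonium formate (70–30%) at 1 mL/min, with UV at 254 nm. Results are given as percent unchanged tracer.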

[5] = The amount of unchanged tracer in baboon plasma was determined 30 min after injection of the carbon-11 labeled compound; type: ADME, cell-free; details: papio hamadryas, read-out: Unchanged tracer; how it was run: as §1
[6] = The amount of unchanged tracer in baboon plasma was determined 60 min after injection of the carbon-11 labeled compound; type: ADME, cell-free; details: papio hamadryas, read-out: Unchanged tracer; how it was run: as §1
[7] = The amount of unchanged tracer in baboon plasma was determined 10 min after injection of the carbon-11 labeled compound; type: ADME, cell-free; details: papio hamadryas, read-out: Unchanged tracer; how it was run: as §1
Monoamine oxidase = biological target: T1, Monoamine oxidase (Homo sapiens, UniProt P21397+P27338); assay: In vitro inhibitory activity against Monoamine oxidase in baboon brain was determined; type: tissue-based, Papio hamadryas; details: target entry is the homologue from another species
T1 sequence (P21397 whole entry): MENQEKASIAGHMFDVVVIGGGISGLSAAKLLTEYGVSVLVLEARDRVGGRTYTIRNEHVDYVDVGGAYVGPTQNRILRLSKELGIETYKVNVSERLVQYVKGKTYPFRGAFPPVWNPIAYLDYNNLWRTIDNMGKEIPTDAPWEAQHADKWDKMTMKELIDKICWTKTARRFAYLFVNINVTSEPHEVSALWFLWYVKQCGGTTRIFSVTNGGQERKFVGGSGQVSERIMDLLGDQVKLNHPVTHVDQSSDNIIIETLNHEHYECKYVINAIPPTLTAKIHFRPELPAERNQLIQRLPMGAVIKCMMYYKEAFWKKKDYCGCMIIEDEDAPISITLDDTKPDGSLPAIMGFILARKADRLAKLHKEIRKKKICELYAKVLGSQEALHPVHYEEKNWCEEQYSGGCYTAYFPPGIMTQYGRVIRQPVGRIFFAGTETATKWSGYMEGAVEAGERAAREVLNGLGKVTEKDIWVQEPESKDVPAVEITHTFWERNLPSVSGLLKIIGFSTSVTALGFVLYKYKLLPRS
T1 sequence (P27338 whole entry): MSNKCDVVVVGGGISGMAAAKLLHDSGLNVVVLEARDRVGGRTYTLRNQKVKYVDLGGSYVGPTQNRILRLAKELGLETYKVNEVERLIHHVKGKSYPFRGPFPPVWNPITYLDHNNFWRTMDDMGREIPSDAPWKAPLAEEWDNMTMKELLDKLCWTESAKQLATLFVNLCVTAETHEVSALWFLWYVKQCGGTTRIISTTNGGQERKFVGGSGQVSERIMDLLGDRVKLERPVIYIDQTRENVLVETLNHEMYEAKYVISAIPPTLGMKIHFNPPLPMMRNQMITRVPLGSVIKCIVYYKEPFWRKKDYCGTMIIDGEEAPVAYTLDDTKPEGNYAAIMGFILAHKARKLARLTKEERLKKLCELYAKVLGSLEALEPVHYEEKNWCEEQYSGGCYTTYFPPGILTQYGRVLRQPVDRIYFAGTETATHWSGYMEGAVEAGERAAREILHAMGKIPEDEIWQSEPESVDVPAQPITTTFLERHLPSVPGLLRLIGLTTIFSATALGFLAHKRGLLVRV

Structure (SMILES) | Uptake [1] | Peak radioactivity in blood [2] [% injected dose cm**-3] | Peak radioactivity in blood [3] [% injected dose cm**-3] | remaining at 1 min [4] [%] | remaining at 0.5 h [5] [%] | remaining at 1 h [6] [%] | remaining at 10 min [7] [%] | % injected dose/cm3 [1] [%] | IC50 (Monoamine oxidase) [nM]
C#CCN(C)C(C)Cc1ccc(F)cc1 (stereo not drawn) | 0.041 % injected dose cm**-3 | 0.11 | 0.01 | 96 | 16 | 15 | 43 |  | 
C#CCN(C)[C@H](C)Cc1ccccc1 [SELEGILINE] | 0.057% |  |  |  |  |  |  |  | 
C#CCN([11CH3])[C@H](C)Cc1ccc(F)cc1 |  | 0.11 | 0.01 | 96 | 20 | 14 | 50 | 0.053 | 
C#CCN(C)[C@@H](C)Cc1ccc(F)cc1 |  | 0.11 | 0.01 | 98 | 30 | 22 | 61 | 0.021 | 
C#CCN(C)[C@H](C)Cc1ccc(F)cc1 |  |  |  |  |  |  |  |  | 41.7
